How the values were obtained:
[1] = biological target: GABA-A receptor; anion channel; assay: Displacement of [3H]flumazenil from bovine benzodiazepine receptor GABA-A channel of brain membranes; parameters: species or system Bos taurus
[2] = biological target: GABA A receptor alpha-2/beta-2/gamma-2 (Rattus norvegicus, UniProt P18508+P23576+P63138); assay: Displacement of [3H]flumazenil from rat GABA-A Gamma-aminobutyric acid A receptor alpha-2-beta-2-gamma-2 expressed in HEK293 cells; format: cell-based
Sequence of GABA A receptor alpha-2/beta-2/gamma-2 (P18508 whole entry): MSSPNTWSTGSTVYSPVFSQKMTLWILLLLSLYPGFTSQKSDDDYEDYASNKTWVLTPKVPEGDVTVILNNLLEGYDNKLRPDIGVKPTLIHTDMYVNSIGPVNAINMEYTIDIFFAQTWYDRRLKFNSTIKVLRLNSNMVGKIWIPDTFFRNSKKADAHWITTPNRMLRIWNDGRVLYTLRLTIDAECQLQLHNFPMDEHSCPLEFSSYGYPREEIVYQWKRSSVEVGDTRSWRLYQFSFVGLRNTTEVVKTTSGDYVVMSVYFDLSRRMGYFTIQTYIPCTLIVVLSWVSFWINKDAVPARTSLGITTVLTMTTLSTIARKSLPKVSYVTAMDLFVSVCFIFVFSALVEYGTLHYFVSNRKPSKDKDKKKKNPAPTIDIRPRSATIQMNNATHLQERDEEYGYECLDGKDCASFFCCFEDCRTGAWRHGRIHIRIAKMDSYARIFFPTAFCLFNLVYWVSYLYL
Sequence of GABA A receptor alpha-2/beta-2/gamma-2 (P23576 whole entry): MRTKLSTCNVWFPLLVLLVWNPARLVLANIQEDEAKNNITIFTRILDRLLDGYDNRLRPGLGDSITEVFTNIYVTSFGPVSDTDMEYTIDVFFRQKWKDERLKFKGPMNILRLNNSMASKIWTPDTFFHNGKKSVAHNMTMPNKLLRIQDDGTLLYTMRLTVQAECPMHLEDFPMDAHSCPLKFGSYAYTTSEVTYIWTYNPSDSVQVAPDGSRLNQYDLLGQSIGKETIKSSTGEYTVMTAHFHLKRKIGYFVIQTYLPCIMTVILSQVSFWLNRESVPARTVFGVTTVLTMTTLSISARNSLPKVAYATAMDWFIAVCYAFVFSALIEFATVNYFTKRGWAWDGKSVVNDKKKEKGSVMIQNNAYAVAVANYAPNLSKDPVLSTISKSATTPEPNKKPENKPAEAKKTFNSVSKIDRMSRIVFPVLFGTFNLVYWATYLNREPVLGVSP
Sequence of GABA A receptor alpha-2/beta-2/gamma-2 (P63138 whole entry): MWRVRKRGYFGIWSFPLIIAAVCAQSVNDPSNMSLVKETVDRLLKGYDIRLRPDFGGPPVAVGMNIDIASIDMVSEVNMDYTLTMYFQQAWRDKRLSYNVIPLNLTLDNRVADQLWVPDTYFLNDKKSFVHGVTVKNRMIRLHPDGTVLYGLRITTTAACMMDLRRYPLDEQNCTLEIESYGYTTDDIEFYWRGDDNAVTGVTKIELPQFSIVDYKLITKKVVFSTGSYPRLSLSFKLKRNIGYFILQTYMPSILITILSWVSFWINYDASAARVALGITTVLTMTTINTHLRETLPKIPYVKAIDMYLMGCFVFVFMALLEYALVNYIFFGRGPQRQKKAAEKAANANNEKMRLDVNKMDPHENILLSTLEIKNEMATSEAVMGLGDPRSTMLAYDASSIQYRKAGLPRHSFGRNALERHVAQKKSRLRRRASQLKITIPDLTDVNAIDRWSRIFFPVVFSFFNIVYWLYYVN
Summary of the method: (§1)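 HEK293 cells stably expressing each rat subtype, grown in DMEM/F-12 with 10% FBS at 37 °C, 5% CO2. Harvested cells were homogenized in 10 mM potassium phosphate pH 7.4 and spun at 48 000g for 30 min at 4 °C. Pellets were washed and resuspended with 100 mM KCl. Ki from three determinations.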

[3] = biological target: GABA A receptor alpha-5/beta-3/gamma-2 (Rattus norvegicus, UniProt P18508+P19969+P63079); assay: Displacement of [3H]flumazenil from rat GABA-A Gamma-aminobutyric acid A receptor alpha-5-beta-3-gamma-2 expressed in HEK293 cells; format: cell-based
Sequence of GABA A receptor alpha-5/beta-3/gamma-2 (P18508 whole entry): as the sequence (P18508 whole entry) above
Sequence of GABA A receptor alpha-5/beta-3/gamma-2 (P19969 whole entry): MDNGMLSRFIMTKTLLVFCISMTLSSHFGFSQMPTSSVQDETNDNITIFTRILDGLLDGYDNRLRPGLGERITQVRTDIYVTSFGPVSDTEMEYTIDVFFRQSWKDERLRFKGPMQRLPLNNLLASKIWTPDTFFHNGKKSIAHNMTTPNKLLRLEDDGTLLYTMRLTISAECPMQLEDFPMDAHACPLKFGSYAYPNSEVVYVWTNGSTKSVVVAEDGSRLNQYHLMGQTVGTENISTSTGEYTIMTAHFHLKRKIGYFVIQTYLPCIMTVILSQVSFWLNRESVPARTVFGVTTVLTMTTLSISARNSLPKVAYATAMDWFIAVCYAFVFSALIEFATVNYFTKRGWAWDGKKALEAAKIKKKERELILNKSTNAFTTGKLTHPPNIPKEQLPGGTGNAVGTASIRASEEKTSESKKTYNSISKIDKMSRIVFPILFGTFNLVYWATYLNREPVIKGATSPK
Sequence of GABA A receptor alpha-5/beta-3/gamma-2 (P63079 whole entry): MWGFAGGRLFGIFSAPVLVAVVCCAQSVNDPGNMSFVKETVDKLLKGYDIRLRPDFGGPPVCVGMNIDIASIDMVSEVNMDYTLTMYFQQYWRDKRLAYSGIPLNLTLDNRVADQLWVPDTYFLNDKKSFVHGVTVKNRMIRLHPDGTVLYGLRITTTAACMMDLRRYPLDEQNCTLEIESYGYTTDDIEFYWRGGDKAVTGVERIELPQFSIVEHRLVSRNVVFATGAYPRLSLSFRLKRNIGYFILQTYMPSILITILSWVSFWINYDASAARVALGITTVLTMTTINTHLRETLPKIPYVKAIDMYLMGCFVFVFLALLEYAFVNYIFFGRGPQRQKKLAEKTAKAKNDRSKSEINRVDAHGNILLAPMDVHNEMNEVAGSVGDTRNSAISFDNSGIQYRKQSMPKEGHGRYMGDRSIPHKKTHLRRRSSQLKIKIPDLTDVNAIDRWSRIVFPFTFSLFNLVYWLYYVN
Summary of the method: as §1, with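 “KCl. Incubated with [3H]flumazenil 1-2 nM and compound 10-9-10-5 M for 1 h at 4 °C. […]” for “KCl.”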

[4] = biological target: GABA-A receptor; alpha-1/beta-2/gamma-2 (Rattus norvegicus, UniProt P18508+P62813+P63138); assay: Displacement of [3H]flumazenil from rat GABA-A Gamma-aminobutyric acid A receptor alpha-1-beta-2-gamma-2 expressed in HEK293 cells; format: cell-based; summary of the method: as §1
Sequence of GABA-A receptor; alpha-1/beta-2/gamma-2 (P18508 whole entry): as the sequence (P18508 whole entry) above
Sequence of GABA-A receptor; alpha-1/beta-2/gamma-2 (P62813 whole entry): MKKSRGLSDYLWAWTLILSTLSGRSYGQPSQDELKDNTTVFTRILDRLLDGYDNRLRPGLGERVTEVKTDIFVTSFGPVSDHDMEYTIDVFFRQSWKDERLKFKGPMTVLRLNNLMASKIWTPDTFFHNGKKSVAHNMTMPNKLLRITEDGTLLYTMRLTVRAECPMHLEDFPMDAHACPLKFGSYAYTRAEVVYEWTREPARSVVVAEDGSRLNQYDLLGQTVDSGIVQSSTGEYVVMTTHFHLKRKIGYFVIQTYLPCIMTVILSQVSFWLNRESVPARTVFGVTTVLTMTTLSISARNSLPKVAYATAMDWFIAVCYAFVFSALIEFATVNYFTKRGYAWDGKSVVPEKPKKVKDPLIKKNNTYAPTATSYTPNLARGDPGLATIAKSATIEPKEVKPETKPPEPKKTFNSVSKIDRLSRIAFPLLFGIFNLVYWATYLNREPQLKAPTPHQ
Sequence of GABA-A receptor; alpha-1/beta-2/gamma-2 (P63138 whole entry): as the sequence (P63138 whole entry) above

Cc1ccc(-c2nn3c(=O)[nH]c4ccccc4n3c2=O)cc1
Ki [1]: 616 nM

COc1ccc(-c2nn3c(=O)[nH]c4ccc(Cl)cc4n3c2=O)cc1
Ki [2]: 18 nM
Ki [3]: 7.57 nM
Ki [1]: 6 nM
Ki [4]: 1.82 nM

O=c1[nH]c2ccc(Cl)cc2n2c(=O)c(-c3ccc(F)cc3)nn12
Ki [1]: 56 nM

O=c1[nH]c2ccccc2n2c(=O)c(-c3ccc(F)cc3)nn12
Ki [1]: 54 nM

COc1ccc(-c2nn3c(=O)[nH]c4ccccc4n3c2=O)cc1
Ki [2]: 14.3 nM
Ki [3]: 17.2 nM
Ki [1]: 11 nM
Ki [4]: 3.76 nM

O=c1[nH]c2ccccc2n2c(=O)c(-c3ccccc3)nn12
Ki [2]: 27.6 nM
Ki [3]: 24.1 nM
Ki [1]: 22 nM
Ki [4]: 9.14 nM

Cc1ccc(-c2nn3c(=O)[nH]c4ccc(Cl)cc4n3c2=O)cc1
Ki [1]: 185 nM

O=c1[nH]c2ccccc2n2c(=O)c(-c3ccc(Cl)cc3)nn12
Ki [1]: 169 nM

O=c1[nH]c2ccccc2n2c(=O)c(-c3ccc(Br)cc3)nn12
Ki [1]: 224 nM

O=c1[nH]c2ccccc2n2c(=O)c(-c3ccccc3F)nn12
Ki [1]: > 10000 nM

COc1ccc(-c2nn3c(=O)[nH]c4ccccc4n3c2=O)cc1OC
Ki [1]: > 10000 nM

O=c1[nH]c2ccc(Cl)cc2n2c(=O)c(-c3ccc(Cl)cc3)nn12
Ki [1]: 38 nM

O=c1[nH]c2ccc(Cl)cc2n2c(=O)c(-c3ccccc3)nn12
Ki [2]: 13.9 nM
Ki [3]: 10.3 nM
Ki [1]: 2.8 nM
Ki [4]: 1.74 nM

O=C1CN=C(c2ccccc2Cl)c2cc([N+](=O)[O-])ccc2N1 [CLONAZEPAM]
Ki [1]: 0.85 nM
